OX1R antag-1: antagonists of human orexin 1 receptor (OX1R). O43613. OX1R-expressing cells, FRET antagonist read-out. inhibition, % at 6.6 µM. 1.8% of 330,000 active; in the data active means inhibition mostly above about 38%, no sharp cut-off; inactive means mostly below about 40%;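 further: 0% = agonist challenge alone and 100% = reference antagonist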
Target sequence (O43613 whole entry, looked up): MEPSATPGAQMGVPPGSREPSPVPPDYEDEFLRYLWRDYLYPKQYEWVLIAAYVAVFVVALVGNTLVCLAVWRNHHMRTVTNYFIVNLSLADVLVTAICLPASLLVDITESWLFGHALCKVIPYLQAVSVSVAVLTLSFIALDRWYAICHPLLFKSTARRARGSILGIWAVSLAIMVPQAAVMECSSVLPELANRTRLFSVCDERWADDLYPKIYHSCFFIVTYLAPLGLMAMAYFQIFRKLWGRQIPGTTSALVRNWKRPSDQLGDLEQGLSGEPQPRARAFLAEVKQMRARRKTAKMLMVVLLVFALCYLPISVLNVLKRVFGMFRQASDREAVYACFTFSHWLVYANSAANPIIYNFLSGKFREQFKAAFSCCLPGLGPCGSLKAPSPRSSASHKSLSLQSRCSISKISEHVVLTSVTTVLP
GalR3 antag: antagonists of human GalR3; AID 651719; 0.44% of 360,000 active; HEK293 GalR3-CNG cAMP membrane potential fluorescence; galR3 body fused to GalR1 C-terminus; O60755; inhibition, % at 3 µM;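 active means inhibition above the screen-wide average plus 3 SD, cut at about 13% in these data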;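 further: forskolin and galanin both at EC90 stimulate the cells; cAMP rise reported by CNG channel membrane potential dye signal; 0% = forskolin plus galanin with DMSO and 100% = forskolin alone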
CHO parental Ca: signal in parental CHO cells, OX1R antagonist counter-screen; inhibition, % at 5.6 µM; parental CHO-K1, ATP-induced calcium, Fluo-8 fluorescence; 0.63% of 330,000 active;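 active means inhibition above that plate's mean sample inhibition plus 3 SD, cut at about 26% in these data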;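 further: 0% = ATP-challenged DMSO wells and 100% = DMSO wells without ATP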
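Measured by: calcium-sensitive Fluo-8 fluorescence / Test system: CHO parental line / Controls: ATP-challenged DMSO wells low, unchallenged DMSO wells high / Measure: % inhibition / Compound: single nominal dose of 5.6 µM per compound / Replicates: single well per compound, no replicates / Reagent: ATP as calcium-mobilizing challenge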
OX1R antag-2: human HCRTR1 antagonism; CHO/OX1R cells, Fluo-8 calcium fluorescence, orexin A; inhibition, % at 5 µM; 0.43% of 330,000 active;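 active means inhibition above its plate's threshold, mean inhibition of all tested compounds on the plate plus 3 SD, cut at about 37% in these data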;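 further: 0% = orexin A challenge wells and 100% = SB-334867-A antagonist wells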
TAAR1 ag: human TAAR1 agonism | Q96RJ0 | CHO RD-HGA16 TAAR1, Fluo-8 calcium fluorescence; vehicle wells 0%, saturating PEA agonist 100% | activation, % at 3 µM | 0.99% of 360,000 active | AID 624467;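 active means activation above the mean activation of all test compounds in the run plus 3 SD, cut at about 38% in these data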
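System: CHO-derived RD-HGA16 cells with stable Gα16 and human TAAR1 / Times: 17-24 h plating, Fluo-8 75 min 37 °C, 30 min RT / Technique: calcium-sensitive Fluo-8 signal, excitation 470-495, emission 515-575 nm / Measure: % activation relative to PEA EC100 response / Benchmarks: DMSO and PEA EC100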
TAAR1 antag: antagonists of human TAAR1 | Q96RJ0 | CHO RD-HGA16 TAAR1, Fluo-8 calcium fluorescence, antagonist | inhibition, % at 3 µM | 1.5% of 360,000 active | AID 624466;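 active means inhibition above a per-plate cutoff, the mean inhibition of test compounds on that plate plus 3 SD, cut at about 49% in these data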;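 further: 0% = DMSO plus EC80 beta-PEA response and 100% = DMSO alone without agonist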
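Test system – hTAAR1-expressing CHO RD-HGA16 cells, Gα16-coupled · Reagent – β-PEA at EC80 concentration, post-compound challenge · Compound dosing – 3 µM, single point · Timing – 140 s kinetic read after compound, 140 s after agonist · Detection – Fluo-8 intracellular calcium dye fluorescence, real-time kinetic reads · Control set – DMSO and EC80 PEA controls · Repeats – n of 1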
GalR3 antag conf: confirmation of human galanin receptor 3 antagonists | 59% of 1,600 active | inhibition, % at 3 µM | HEK293 GalR3 CNG cAMP biosensor, membrane potential fluorescence; galR3 fused to GalR1 carboxy tail; challenged with forskolin and galanin at EC90 | shares compounds with GalR3 antag;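 active means inhibition above the primary screen's cutoff, the mean inhibition of all screened compounds plus 3 SD, cut at about 13% in these data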;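 further: 0% = forskolin plus galanin and 100% = forskolin alone with DMSO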
CNG parental: counter-screen for GalR3 antagonists: nonspecific agonists in parental HEK-CNG cells; shares compounds with GalR3 antag; HEK293-CNG parental cells, cAMP membrane potential fluorescence; normalised: DMSO wells 0%, forskolin wells 100%; activation, % at 3 µM; 10% of 1,600 active; AID 652268; in the data active means activation above about 1.3%
* hit, by the source's call; · = no result given. Compounds with a hit are over-represented: about 4.2% of the library has one in this group of screens.

SMILES	OX1R antag-1	GalR3 antag	CHO parental Ca	OX1R antag-2	TAAR1 ag	TAAR1 antag	GalR3 antag conf	CNG parental
CCOc1ccc(Br)cc1/C(C)=N\NC1=NCCN1	12	65*	-6	-16	19	11	80*	4.9*
O=c1[nH]c(=S)[nH]c2nc(-c3cccs3)cc(C(F)(F)F)c12	-5	-9	-11	-24	0	-4	·	·
Cc1ccc(NC(=O)c2ccc([N+](=O)[O-])o2)cc1C	37	-4	-7	-4	4	-2	·	·
CC(=O)c1ccc(N2CCN(C(=O)C(=O)c3c(C)[nH]c4ccccc34)CC2)cc1	22	7	-6	-16	6	-4	·	·
Cc1ccc(NC(=O)CC2C(=O)OCC3CCCCN32)cc1Cl (stereo not drawn)	12	-4	-9	-19	4	-9	·	·
CC1=NNC(=O)/C1=C\c1cn(-c2ccccc2)nc1-c1ccccc1	19	48*	92*	96*	31	61*	55*	0
CC1=C(C(=O)N(C)C)CC(CC(=O)NCCN2CCOCC2)C(=O)N1CCC1=CCCCC1 (stereo not drawn)	·	-4	·	·	2	-7	·	·
CCC(=O)Nc1cccc(-c2cn3cccc(C)c3n2)c1	16	13*	-11	-19	0	-24	-1	0
Cc1ccccc1NC(=O)c1nn(C)c(C(=O)Nc2ccccc2C)c1[N+](=O)[O-]	8	-13	-14	-9	7	3	·	·
O=C(Nc1ccc(Cl)cc1)Nc1ccccc1Sc1ncc([N+](=O)[O-])s1	11	2	1	-11	8	28	·	·
Cc1cccc(N2CCN(S(=O)(=O)c3cc(-c4cc(C)no4)ccc3C)CC2C)c1 (stereo not drawn)	16	52*	4	-10	-1	-11	88*	0
CCC(C)C(=O)Nn1c(C2CC2)nc2cc(OC)c(OC)cc2c1=O (stereo not drawn)	5	25*	-5	-27	1	-4	29*	0
COc1cc(/C=N/S(=O)(=O)c2ccccc2)cc(OC)c1O	7	15*	3	-5	0	-8	-1	0
CC(C)C12CN3CC(C(C)C)(CN(C1)C3c1ccco1)C2=O (stereo not drawn)	7	-3	-3	-26	0	2	·	·
CCOC(=O)c1cc(-c2ccc(C#N)cc2)nc2c1c(C)nn2CCC#N	6	22*	-6	-10	3	-1	2	1.7*
COc1ccc(C2=NC(=O)NC2c2ccc(OC)cc2)cc1 (stereo not drawn)	1	-4	-10	-7	-1	0	·	·
Cc1ccc2cc(C#N)c(N3CCCN(S(=O)(=O)c4ccccc4)CC3)nc2c1C	13	-2	-7	-6	10	1	·	·
N#C/C(C(=O)NCCc1ccccc1)=C1/N=C(NC(=O)c2cccs2)c2ccccc21	23	-4	-24	-24	8	-5	·	·
Cc1sc2ncnc(N3CCC(C(=O)Nc4nc(-c5ccc(F)cc5)cs4)CC3)c2c1C	13	-1	5	3	3	15	·	·
O=C(Oc1ccc(Cl)cc1)N1CCCCC1	-1	-5	-4	-1	4	16	·	·
N#CCC(=O)Nc1ccc(C(=O)OCC(=O)c2ccc3c(c2)NC(=O)CO3)cc1	-4	13*	0	-2	9	-27	8	0
O=C(/C=C/c1ccc(F)cc1)N1CCc2ccccc2C1	1	-2	-19	-21	4	-9	·	·
N#C/C(=N\Nc1cc(Cl)cc(Cl)c1)c1nnc2n1CCCCC2	18	15*	-7	-37	1	-4	0	1.7*
CCOC(=O)c1sc(N2C(=O)C(O)=C(C(=O)c3ccc(C)o3)C2c2ccc(OC)c(OC)c2)nc1C (stereo not drawn)	5	34*	-24	-31	-1	-17	15*	0
CCN(Cc1ccccc1)Cc1c(C)[nH]c2c(C)c(C)ccc2c1=O	14	-1	8	-16	13	-1	·	·

Compound activity from PubChem.
